The subject of assay [1] is Trichophyton mentagrophytes. Kind of assay: Antifungal activity against Trichophyton mentagrophytes ATCC 9129 at pH 7 after 5 days in presence of 10% beef serum. In kind it is functional. Particulars: Trichophyton mentagrophytes, ATCC 9129, 120 h; read-out: MIC. Summed up: (§1)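 Agar-dilution MIC in Sabouraud dextrose agar at pH 5.6 or 7.0, with or without 10% beef serum. Plates were incubated at 28 °C for 5 days. MIC is the lowest concentration (µg/mL) giving 100% inhibition. Steps were 1 µg/mL up to 10, 2 µg/mL from 10–20, and 10 µg/mL from 20–100; 100 µg/mL was the top level, and no inhibition there is scored as >100.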

Assay [2] concerns Trichophyton mentagrophytes. The experiment in a line: Antifungal activity against Trichophyton mentagrophytes ATCC 9129 at pH 5.6 after 5 days in absence of 10% beef serum. In kind it is functional. Particulars: Trichophyton mentagrophytes, ATCC 9129, 120 h; read-out: MIC. The gist of the method: as §1
Assay [3] deals with Candida albicans. The experiment in a line: Antifungal activity against Candida albicans ATCC 10231 at <100 ug/ml at pH 7 after 20 h in presence of 10% beef serum.
For assay [4], the system named is Candida albicans. Kind of assay: Antifungal activity against Candida albicans ATCC 10231 at <100 ug/ml at pH 7 after 20 h in absence of 10% beef serum.
Assay [5] relates to Aspergillus niger. The experiment in a line: Antifungal activity against Aspergillus niger ATCC 1004 at <100 ug/ml at pH 7 after 5 days in absence of 10% beef serum. In kind it is functional, organism-based. Summed up: as §1
Assay [6] concerns Aspergillus niger. The experiment in a line: Antifungal activity against Aspergillus niger ATCC 1004 at <100 ug/ml at pH 7 after 5 days in presence of 10% beef serum. In kind it is functional, organism-based. Summed up:
as §1

Assay [7] relates to Aspergillus niger. The experiment in a line: Antifungal activity against Aspergillus niger ATCC 1004 at <100 ug/ml at pH 5.6 after 5 days in absence of 10% beef serum. In kind it is functional, organism-based. The gist of the method:
as §1

In assay [8] the test system is Aspergillus niger. Kind of assay: Antifungal activity against Aspergillus niger ATCC 1004 at <100 ug/ml at pH 5.6 after 5 days in presence of 10% beef serum. In kind it is functional, organism-based. The gist of the method:
as §1

Assay [9] concerns Candida albicans. The experiment in a line: Antifungal activity against Candida albicans ATCC 10231 at <100 ug/ml at pH 5.6 after 20 h in presence of 10% beef serum.
The subject of assay [10] is Trichophyton mentagrophytes. The experiment in a line: Antifungal activity against Trichophyton mentagrophytes ATCC 9129 at pH 7 after 5 days in absence of 10% beef serum. In kind it is functional. Particulars: Trichophyton mentagrophytes, ATCC 9129, 120 h; read-out: MIC. The gist of the method:
as §1

The test system of assay [11] is Candida albicans. Kind of assay: Antifungal activity against Candida albicans ATCC 10231 at <100 ug/ml at pH 5.6 after 20 h in absence of 10% beef serum.
The subject of assay [12] is Mucor mucedo. The experiment in a line: Antifungal activity against Mucor mucedo ATCC 7941 at <100 ug/ml at pH 7 after 20 h in presence of 10% beef serum.
Assay [13] concerns Mucor mucedo. The experiment in a line: Antifungal activity against Mucor mucedo ATCC 7941 at <100 ug/ml at pH 7 after 20 h in absence of 10% beef serum.
In assay [14] the test system is Trichophyton mentagrophytes. Kind of assay: Antifungal activity against Trichophyton mentagrophytes ATCC 9129 at pH 5.6 after 5 days in presence of 10% beef serum. In kind it is functional. Particulars: Trichophyton mentagrophytes, ATCC 9129, 120 h; read-out: MIC. The gist of the method: as §1
For assay [15], the system named is Mucor mucedo. The experiment in a line: Antifungal activity against Mucor mucedo ATCC 7941 at <100 ug/ml at pH 5.6 after 20 h in absence of 10% beef serum.
Assay [16] relates to Mucor mucedo. Kind of assay: Antifungal activity against Mucor mucedo ATCC 7941 at <100 ug/ml at pH 5.6 after 20 h in presence of 10% beef serum.

Values after ≈ are worked out from the molar mass of the structure shown. Structures can show the parent of a compound that is named as a salt. Active and inactive are the calls of the source. No cut-off for these calls is given here.

One may read the MIC as the lowest concentration that inhibits growth of the organism.

For the molecule `CCCCOC(=O)/C=C\C(=O)OCCCC`, the MIC in [1] worked out at 50 µg/mL; in assay [2], 8 µg/mL (≈ 35 µM); in [10] it was 30 µg/mL (≈ 131 µM); in [14] it was 30 µg/mL. Further, the inhibition result with Candida albicans [3], in the assay on Candida albicans [4], in the assay on Aspergillus niger [5], with Aspergillus niger [6], with Aspergillus niger [7] and in the assay with Aspergillus niger [8] was “inactive” in each case. Also, the inhibition result in the assay on Candida albicans [9], in the assay with Candida albicans [11], in the assay on Mucor mucedo [12], in the assay on Mucor mucedo [13], with Mucor mucedo [15] and with Mucor mucedo [16] was “inactive” throughout.
For the molecule `CCCOC(=O)/C=C\C(=O)OCCC`, the minimum inhibitory concentration (MIC) in [1] stood at 60 µg/mL; in [2], 14 µg/mL (≈ 69.9 µM); in assay [10], 50 µg/mL (≈ 250 µM); in assay [14], 40 µg/mL. Moreover, the inhibition result with Candida albicans [3], in the assay on Candida albicans [4], in the assay with Aspergillus niger [5], in the assay with Aspergillus niger [6], with Aspergillus niger [7] and in the assay with Aspergillus niger [8] was “inactive” in each case. Further, the inhibition entry in the assay with Candida albicans [9], with Candida albicans [11], in the assay with Mucor mucedo [12], in the assay with Mucor mucedo [13], in the assay with Mucor mucedo [15] and with Mucor mucedo [16] was “inactive” throughout.
For `CCOC(=O)/C=C\C(=O)OCC` [DIETHYL MALEATE], the minimum inhibitory concentration (MIC) in assay [1] came out at 100 µg/mL; in assay [2], 50 µg/mL; in assay [10] it was 90 µg/mL; in [14] it was 60 µg/mL. Further, the inhibition result in the assay on Candida albicans [3], in the assay on Candida albicans [4], with Aspergillus niger [5], in the assay with Aspergillus niger [6], in the assay with Aspergillus niger [7] and in the assay on Aspergillus niger [8] was “inactive” in each case. Also, the inhibition entry with Candida albicans [9], with Candida albicans [11], with Mucor mucedo [12], in the assay on Mucor mucedo [13], in the assay with Mucor mucedo [15] and in the assay with Mucor mucedo [16] was “inactive” each time.
Consider `COC(=O)/C=C\C(=O)OC` [DIMETHYL MALEATE], for which the minimal inhibitory concentration (MIC) in [1] was 60 µg/mL; in [2] it was 40 µg/mL; in assay [10] it was 30 µg/mL; in assay [14], 50 µg/mL. Further, the inhibition entry with Candida albicans [3], in the assay on Candida albicans [4], in the assay with Aspergillus niger [5], with Aspergillus niger [6], in the assay with Aspergillus niger [7] and in the assay with Aspergillus niger [8] was “inactive” each time. Besides, the inhibition result in the assay with Candida albicans [9], in the assay with Candida albicans [11], in the assay on Mucor mucedo [12], in the assay on Mucor mucedo [13], in the assay on Mucor mucedo [15] and in the assay on Mucor mucedo [16] was “inactive” throughout.
Take `CCCCCOC(=O)/C=C\C(=O)OCCCCC`: the MIC in [1] stood at 60 µg/mL; in [2], 10 µg/mL (≈ 39 µM); in assay [10] it was 30 µg/mL (≈ 117 µM); in [14], 50 µg/mL. Besides, the inhibition entry in the assay on Candida albicans [3], with Candida albicans [4], in the assay with Aspergillus niger [5], with Aspergillus niger [6], with Aspergillus niger [7] and with Aspergillus niger [8] was “inactive” in each case. In addition, the inhibition result in the assay on Candida albicans [9], in the assay with Candida albicans [11], in the assay with Mucor mucedo [12], in the assay with Mucor mucedo [13], in the assay on Mucor mucedo [15] and with Mucor mucedo [16] was “inactive” throughout.

The record behind these values is ChEMBL document CHEMBL3244142, “Antifungal properties of 2-bromo-3-fluorosuccinic acid esters and related compounds” (1977).
